Assay outcomes deposited in PubChem by Broad Institute.
E-selectin induc: induces E-selectin expression in human endothelial cells | P16581 | HUVEC E-selectin immunofluorescence imaging; normalized: neutral wells 0, TNF-alpha wells 100 | activation, % at 7.58 µM | 260,000 tested, 0.37% active | AID 686992;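 active = mean E-selectin-positive cell signal at least 10% of the positive control, reached in at least 60% of replicates, without over 20% cell loss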
Target sequence (P16581 whole entry, looked up): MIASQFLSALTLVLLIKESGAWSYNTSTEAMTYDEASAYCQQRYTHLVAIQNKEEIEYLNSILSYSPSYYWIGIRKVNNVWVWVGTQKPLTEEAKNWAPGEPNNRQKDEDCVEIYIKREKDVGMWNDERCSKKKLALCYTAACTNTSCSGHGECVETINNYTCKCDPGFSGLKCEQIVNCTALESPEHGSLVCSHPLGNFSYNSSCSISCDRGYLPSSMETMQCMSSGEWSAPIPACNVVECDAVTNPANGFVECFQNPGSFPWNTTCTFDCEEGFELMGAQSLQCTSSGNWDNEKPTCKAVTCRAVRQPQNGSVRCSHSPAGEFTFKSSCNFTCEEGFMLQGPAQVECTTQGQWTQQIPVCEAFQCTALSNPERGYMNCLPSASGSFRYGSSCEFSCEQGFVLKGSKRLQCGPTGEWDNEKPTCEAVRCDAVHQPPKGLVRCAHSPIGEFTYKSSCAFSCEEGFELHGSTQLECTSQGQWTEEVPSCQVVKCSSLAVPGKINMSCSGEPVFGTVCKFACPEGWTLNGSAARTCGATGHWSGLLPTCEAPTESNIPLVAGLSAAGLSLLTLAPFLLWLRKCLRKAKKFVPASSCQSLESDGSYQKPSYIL
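assay system = HUVEC, human umbilical vein endothelial cells | input = 3,000 HUVEC seeded per well | medium = EGM-2 growth medium on 0.1% gelatin-coated wells | dosing = one compound dose added by pin transfer | signal = immunofluorescence imaging | read-out basis = % PE-positive cells | control set = TNF-alpha, DMSO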
DENV2 CPE: inhibitors of DENV2 cytopathic effect; DENV2-infected cells, cytopathic effect rescue, plate reader; CPE inhibition, % at 9.99 µM; 350,000 tested, 1.7% active; in the data active = CPE inhibition above about 20%, passing the limit was not always enough; tested in BHK-21 cells;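 also: 0% = median of neutral control wells and 100% = median of positive control wells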
SIRT5 inh: inhibitors of human sirtuin-5 desuccinylase; Q9NXA8; Purified SirT5, succinyl-peptide AMC, trypsin-coupled fluorescence; 330,000 tested, 1.1% active; inhibition, % at 15 µM; in the data active = inhibition above about 15%
An asterisk follows results filed as active. Compounds with a hit are over-represented: about 2.8% of the library has one in this group of screens.

Screening COc1ccc(/C=C2\SC(=O)N(CCCC(=O)Nc3ccc(C(=O)O)cc3)C2=O)cc1 returned E-selectin induc 0 and DENV2 CPE 97*.
Screening C[C@@H]1CCCCO[C@H](CN(C)S(=O)(=O)c2ccc(F)cc2)[C@H](C)CN([C@@H](C)CO)C(=O)c2cc(NC(=O)Nc3cccc4ccccc34)ccc2O1 returned E-selectin induc 1, DENV2 CPE 3 and SIRT5 inh 5.
For CNC[C@H]1OCCCC[C@H](C)Oc2ccc(NC(=O)Nc3ccccc3)cc2C(=O)N([C@H](C)CO)C[C@@H]1C the results were E-selectin induc 1, DENV2 CPE 0 and SIRT5 inh -2.
CC(NC(=O)CSCc1ccc(Br)cc1)c1ccccc1 (stereo unspecified) was read as DENV2 CPE 3 and SIRT5 inh -8.
Screening COc1cccc(-c2cn(CC[C@H]3CC[C@@H](NC(=O)CC4CC4)[C@@H](CO)O3)nn2)c1 returned E-selectin induc 0, DENV2 CPE 0 and SIRT5 inh 1.
CNC(=O)c1[nH]cnc1C(=O)Nc1ccc(C)cc1 was read as E-selectin induc 1, DENV2 CPE -2 and SIRT5 inh -3.
`C[C@@H]1CN([C@H](C)CO)C(=O)Cc2cc(N(C)C)ccc2O[C@@H]1CN(C)S(=O)(=O)c1ccccc1` gave DENV2 CPE -1 and SIRT5 inh -4.
COc1ccccc1N1CCN(C(=O)C(C)NC(=O)c2ccco2)CC1 (stereo unspecified) was read as E-selectin induc 0, DENV2 CPE 0 and SIRT5 inh -8.
Screening O=C1c2ccccc2NC(c2ccc(-c3ccccc3F)o2)N1O (stereo unspecified) returned E-selectin induc 0, DENV2 CPE 25* and SIRT5 inh 5.
`CC(C)NC(=O)Nc1ccc2c(c1)C(=O)N([C@H](C)CO)C[C@H](C)[C@@H](CN(C)S(=O)(=O)c1cccs1)OCCCC[C@@H](C)O2` gave DENV2 CPE -2 and SIRT5 inh 5.
Screening O=C(c1cccc(F)c1)N1CC2(C1)[C@H](c1ccccc1)[C@H](CO)N2C(=O)C1CCCCC1 returned E-selectin induc 0, DENV2 CPE -9 and SIRT5 inh 4.
`C[C@H](CO)N1C[C@H](C)[C@@H](CN(C)C(=O)C2CCC2)Oc2ncc(C#CCc3ccccc3)cc2C1=O` gave E-selectin induc 0, DENV2 CPE 60* and SIRT5 inh -3.
For CC(Sc1ccccn1)C(=O)Nc1ccc2c(c1)OCO2 (stereo unspecified) the results were E-selectin induc -2, DENV2 CPE -1 and SIRT5 inh 0.
Screening COc1ccc(-c2ccccc2[C@@H]2[C@@H](C#N)N(C(=O)C3CC3)[C@H]2CO)cc1 returned E-selectin induc 0 and DENV2 CPE 27*.
`CCCC#Cc1ccc2c(c1)O[C@@H](CN(C)C(=O)C1CCC1)[C@@H](C)CN([C@@H](C)CO)S2(=O)=O` gave E-selectin induc -1, DENV2 CPE 4 and SIRT5 inh 5.
Screening O=C1c2oc3ccc(F)cc3c(=O)c2C(c2cccc(O)c2)N1CCCN1CCOCC1 (stereo unspecified) returned DENV2 CPE -1.
COc1ccccc1NC(=O)Nc1ccc2c(c1)C(=O)N(C)C[C@@H](OC)[C@H](C)CN(Cc1ccccc1Cl)[C@H](C)CO2 was read as E-selectin induc 0, DENV2 CPE 28* and SIRT5 inh -1.
COCC(=O)N1[C@H](CO)[C@H](c2ccccc2)C12CN(C(=O)c1cccc(F)c1)C2 was read as E-selectin induc 0, DENV2 CPE -7 and SIRT5 inh -2.
Cc1c(C(=O)OC(C)C)sc(N)c1C(=O)OC(C)C was read as DENV2 CPE 48* and SIRT5 inh 2.
`CCOc1cc(/C=N/N2CCN(Cc3ccccc3)CC2)ccc1O` gave DENV2 CPE -2 and SIRT5 inh -4.
Screening COc1ccccc1S(=O)(=O)Nc1ccc2c(c1)OC[C@H](C)NC[C@H](C)[C@@H](OC)CN(C)C2=O returned E-selectin induc 0, DENV2 CPE -3 and SIRT5 inh -1.
O=C(OCc1cn([C@@H]2CN(C(=O)C3CCCCC3)[C@@H](c3ccccc3)C[C@H]2O)nn1)c1ccccc1 was read as E-selectin induc 0, DENV2 CPE -7 and SIRT5 inh 1.
CCCNC(=O)N1CC2(CCN(C(=O)COC)CC2)c2c(n(C)c3cc(OC)ccc23)[C@@H]1CO was read as E-selectin induc 0 and DENV2 CPE 70*.
`Cc1noc(C)c1S(=O)(=O)Nc1ccc2c(c1)C(=O)N([C@@H](C)CO)C[C@H](C)[C@@H](CN(C)Cc1ccc(C(=O)Nc3ccccc3N)cc1)O2` gave E-selectin induc 0, DENV2 CPE 14 and SIRT5 inh 1.
CCCNC(=O)N1[C@H](CNC(C)=O)[C@@H](c2ccccc2)[C@@H]1CO was read as E-selectin induc 0 and DENV2 CPE 30*.
For CC[C@H]1c2[nH]c3ccccc3c2C[C@H]2C(=O)N(c3ccc(F)cc3)C(=O)N21 the results were DENV2 CPE 57* and SIRT5 inh 0.
COc1ccc(OC)c(CN2CCN(Cc3cc(=O)oc4cc(O)ccc34)CC2)c1 was read as DENV2 CPE 8 and SIRT5 inh -30.
C[C@@H]1CCCCO[C@H](CN(C)S(=O)(=O)c2ccccc2)[C@@H](C)CN([C@H](C)CO)C(=O)c2cc(NC(=O)CCC(F)(F)F)ccc2O1 was read as E-selectin induc 0, DENV2 CPE -7 and SIRT5 inh -3.
Screening C[C@@H]1CN([C@H](C)CO)C(=O)c2cc(NC(=O)Nc3ccc(F)cc3)ccc2O[C@@H](C)CCCCO[C@H]1CN(C)C returned E-selectin induc 0, DENV2 CPE 42* and SIRT5 inh -2.
For C[C@@H]1COC(=O)[C@H](CC(=O)OC(C)(C)C)C/C=C\C[C@H](CC(=O)NCCO)C(=O)N1 the results were E-selectin induc 0 and DENV2 CPE 3.
`Cc1ccc(S(=O)(=O)N(C)C[C@H]2OCCCC[C@H](C)Oc3ccc(NC(=O)c4ccccc4)cc3C(=O)N([C@H](C)CO)C[C@H]2C)cc1` gave DENV2 CPE 2 and SIRT5 inh 7.
CCOc1ccc2nc(NC(=O)CS(=O)(=O)c3ccc(C)cc3)sc2c1 was read as SIRT5 inh 32*.
COc1ccc(-c2cn(CC[C@H]3CC[C@H](NC(=O)Cc4ccccn4)[C@@H](CO)O3)nn2)cc1 was read as E-selectin induc 0, DENV2 CPE -13 and SIRT5 inh -3.
Screening CCNC(=O)C[C@@H]1CC[C@H]2[C@@H](COc3ccc(NC(=O)Cc4ccccc4)cc3C(=O)N2C)O1 returned E-selectin induc 0, DENV2 CPE inconclusive and SIRT5 inh -5.
COCC(=O)Nc1ccc2c(c1)[C@H]1C[C@H](CC(=O)NCc3cc(F)ccc3F)O[C@@H](CO)[C@H]1O2 was read as E-selectin induc 0 and DENV2 CPE -1.
Cc1ccc(-c2nc3ccccc3c(=O)o2)cc1 was read as DENV2 CPE -1 and SIRT5 inh 16*.
